Measured values from ChEMBL document CHEMBL3046604, “Synthesis and fungistatic activity of new groups of 2,4-dihydroxythiobenzoyl derivatives against phytopathogenic fungi” (J Agric Food Chem, 2003).

Key:
Alternaria alternata [1] = experiment: Fungistatic activity against Alternaria alternata assessed as mycelial growth inhibition at 200 ug/ml after 4 to 8 days relative to control; type: functional; conditions: read-out: GI
Summary of the method: (§1)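 Compound solutions or suspensions were diluted into PDA agar to final 200 or 20 µg/mL and poured into Petri dishes. Once the agar set, mycelium-covered agar disks of the fungus were placed at three sites on the surface. Linear colony growth was measured after 4-8 days, depending on the culture. Inhibition J = [(C − T)/C] × 100 versus untreated control, reported on a four-degree scale.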

Rhizoctonia solani [2] = experiment: Fungistatic activity against Rhizoctonia solani assessed as mycelial growth inhibition at 200 ug/ml after 4 to 8 days relative to control; type: functional; conditions: read-out: GI; summary of the method: as §1
[3] = Lipophilicity, log K of the compound in methanol-water mixture by HPLC; type: physicochemical
Summary of the method: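 Reversed-phase HPLC on a Hypersil BDS C18 column (5 µm, 150 × 4.6 mm) with UV detection at 320 nm. Samples were dissolved in methanol. Mobile phase was methanol at varying volume fractions in 10 mM acetate buffer pH 4, run at 1 mL/min and room temperature. Dead time was taken from injection of acetone dissolved in water.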

Botrytis cinerea [4] = experiment: Fungistatic activity against Botryotinia fuckeliana assessed as mycelial growth inhibition at 20 ug/ml after 4 to 8 days relative to control; type: functional; conditions: read-out: GI; summary of the method: as §1
Rhizoctonia solani [5] = experiment: Fungistatic activity against Rhizoctonia solani assessed as mycelial growth inhibition at 20 ug/ml after 4 to 8 days relative to control; type: functional; conditions: read-out: GI; summary of the method: as §1
Fusarium culmorum [6] = experiment: Fungistatic activity against Fusarium culmorum assessed as mycelial growth inhibition at 200 ug/ml after 4 to 8 days relative to control; type: functional; conditions: read-out: GI; summary of the method: as §1
Botrytis cinerea [7] = experiment: Fungistatic activity against Botryotinia fuckeliana assessed as mycelial growth inhibition at 200 ug/ml after 4 to 8 days relative to control; type: functional; conditions: read-out: GI; summary of the method: as §1
Blumeria graminis [8] = experiment: Fungistatic activity against Blumeria graminis infested wheat seedling assessed as inhibition of fungal infection at 500 ug/ml applied as spray after 7 to 14 days under green house conditions relative to control; type: functional
Summary of the method: (§2)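 Greenhouse test on healthy wheat seedlings with Erysiphe graminis. At the well-developed first-leaf stage, plants were sprayed with compound solution at 1000 or 500 µg/mL, 10 mL of solution per treatment, with three repeats in 9 cm paraffin cups.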

Alternaria alternata [9] = experiment: Fungistatic activity against Alternaria alternata assessed as mycelial growth inhibition at 20 ug/ml after 4 to 8 days relative to control; type: functional; conditions: read-out: GI; summary of the method: as §1
Phytophthora cactorum [10] = experiment: Fungistatic activity against Phytophthora cactorum assessed as mycelial growth inhibition at 20 ug/ml after 4 to 8 days relative to control; type: functional; conditions: read-out: GI; summary of the method: as §1
Phytophthora cactorum [11] = experiment: Fungistatic activity against Phytophthora cactorum assessed as mycelial growth inhibition at 200 ug/ml after 4 to 8 days relative to control; type: functional; conditions: read-out: GI; summary of the method: as §1
Blumeria graminis [12] = experiment: Fungistatic activity against Blumeria graminis infested wheat seedling assessed as inhibition of fungal infection at 1000 ug/ml applied as spray after 7 to 14 days under green house conditions relative to control; type: functional; summary of the method: as §2
Fusarium culmorum [13] = experiment: Fungistatic activity against Fusarium culmorum assessed as mycelial growth inhibition at 20 ug/ml after 4 to 8 days relative to control; type: functional; conditions: read-out: GI; summary of the method: as §1

| Structure (SMILES) | inhibition of growth at 200 µg/mL (Alternaria alternata [1]) | inhibition of growth at 200 µg/mL (Rhizoctonia solani [2]) | log K [3] | inhibition of growth at 20 µg/mL (Botrytis cinerea [4]) | inhibition of growth at 20 µg/mL (Rhizoctonia solani [5]) | inhibition of growth at 200 µg/mL (Fusarium culmorum [6]) | inhibition of growth at 200 µg/mL (Botrytis cinerea [7]) | inhibition at 500 µg/mL (Blumeria graminis [8]) | inhibition of growth at 20 µg/mL (Alternaria alternata [9]) | inhibition of growth at 20 µg/mL (Phytophthora cactorum [10]) | inhibition of growth at 200 µg/mL (Phytophthora cactorum [11]) | inhibition at 1000 µg/mL (Blumeria graminis [12]) | inhibition of growth at 20 µg/mL (Fusarium culmorum [13]) |
| --- | --- | --- | --- | --- | --- | --- | --- | --- | --- | --- | --- | --- | --- |
| Oc1ccc(C(=S)Nc2ccc(OCc3ccccc3)cc2)c(O)c1 | 61% | 41% | 0.423 | 21% | 0% | 21% | 61% | 0% | 0% | 0% | 41% | 21% | 0% |
| CCOC(=O)Cc1csc(NC(=S)c2ccc(O)cc2O)n1 | 21% | 0% | 0.048 | 0% | 0% | 0% | 0% | 0% | 0% | 0% | 41% | 21% | 0% |
| O=C(O)c1cc2cc(OCc3ccccc3)ccc2n1C(=S)c1ccc(O)cc1O | 21% | 0% | 0.405 | 0% | 0% | 21% | 0% | 0% | 0% | 0% | 41% | 21% | 0% |
| O=C(Nc1ccccc1)c1ccccc1NC(=S)c1ccc(O)cc1O | 61% | 61% | -0.37 | 0% | 21% | 61% | 41% | 0% | 0% | 0% | 61% | 41% | 0% |
| Oc1ccc(C(=S)NNC(=S)Nc2cccc(Cl)c2)c(O)c1 | 0% | 0% | 0.229 | 0% | 0% | 0% | 0% | 0% | 0% | 0% | 61% | 0% | 0% |
| Oc1ccc(C(=S)Nc2ccc(Oc3ccccc3)cc2)c(O)c1 | 41% | 21% | 1.305 | 0% | 0% | 0% | 0% | 0% | 0% | 0% | 21% | 0% | 0% |
| Oc1ccc(C(=S)n2nnc3cc(Cl)ccc32)c(O)c1 | 81% | 81% | 0.936 | 21% | 21% | 81% | 81% | 0% | 0% | 21% | 81% | 21% | 0% |
| CC(C)(C)c1cc(NC(=S)c2ccc(O)cc2O)no1 | 61% | 41% | -0.302 | 0% | 0% | 61% | 41% | 0% | 21% | 0% | 61% | 21% | 21% |
